We go through two compounds from PMC10762718 (RSC Advances, 2024).

What all share (format): cell-based
The subject of one data set is MDA-MB-453 cells. Kind of data set: MTT cell viability assay, MDA-MB-453. The settings on record: for viability at 1 µM / viability at 10 µM / viability at 25 µM: Homo sapiens, MDA-MB-453, read-out: Cell viability (%) ±SD; for IC50 against MDA-MB-453 cells: tested at 1, 10 and 25 μM. In a few lines: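 MDA-MB-453 (HER2-positive) cells were exposed to test compound at 1, 10 and 25 μM for 72 h. After medium removal, MTT was added for 3 h at 37 °C in CO2. Formazan was dissolved in DMSO and absorbance read at 595 nm. Percent viable cells are relative to untreated control cells.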

The test system of data set [1] is normal mammary epithelial MCF-10A cells. Kind of data set: MTT cell viability assay, normal MCF-10A cells. The following applies: tested at 25, 50 and 100 μM. The procedure, abridged: (§1)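 Normal mammary epithelial MCF-10A cells were exposed to test compound at 25, 50 and 100 μM for 72 h. Cells were then given MTT after medium removal, 3 h at 37 °C in CO2. Formazan was dissolved in DMSO and absorbance read at 595 nm. Viability is expressed as percent of untreated control cells.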
(Tetrazolium assays rely on reduction of a dye to a coloured formazan, in cell work by metabolically active cells.)

The nature of data set [2]: MTT cell viability assay, normal MCF-10A cells. The following applies: human, MCF-10A normal mammary epithelial cells. The procedure, abridged:
as §1

Data set [3] concerns MDA-MB-231 (human breast cancer) cells. Kind of data set: MTT cell viability assay, MDA-MB-231. The following applies: for inhibition at 25 µM: MDA-MB-231; for viability at 10 µM / viability at 25 µM / viability at 50 µM: MDA-MB-231, 72 h, read-out: Cell viability (%) ±SD. The procedure, abridged: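 MDA-MB-231 cells were grown as a monolayer in DMEM with 10% heat-inactivated FBS and 1% penicillin-streptomycin at 37 °C in humidified CO2, subcultured every third day with trypsin-EDTA, and used before passage 8. Cells were exposed 72 h to 10, 25 and 50 μM. Medium was removed, MTT added for 3 h at 37 °C, formazan dissolved in DMSO and read at 595 nm. Viability is relative to untreated control, triplicates, ±SD. IC50 comes from the viability-versus-concentration plot.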

In data set [4] the test system is MCF-7 breast cancer cells. Kind of data set: MTT cell viability assay, MCF-7. The settings on record: Homo sapiens; for inhibition at 25 µM: MCF7; for IC50: MCF7, 72 h, read-out: IC50 against MCF-7 breast cancer cells line; for viability at 1 µM / viability at 10 µM / viability at 25 µM: MCF7, read-out: Cell viability (%) ±SD. The procedure, abridged:
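After medium removal, MTT was added for 3 h at 37 °C in CO2, formazan dissolved in DMSO and absorbance read at 595 nm. Viability is relative to untreated cells, triplicates, n = 3, ±SD. IC50 comes from plotting percent viability against concentration.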

For the compound `CC(=O)OC[C@@H]1O[C@H](n2cc(Cn3ccc4nc(-c5ccc(C(F)(F)F)cc5)cc(=O)n43)nn2)[C@@H](OC(C)=O)[C@H](OC(C)=O)[C@@H]1OC(C)=O` (stereo in doubt) [Compound 36, (2S,3R,4R,5S,6S)-2-(Acetoxymethyl)-6-(4-((7-oxo-5-(4-(trifluoromethyl)phenyl)pyrazolo[1,5-a]pyrimidin-1(7H)-yl)methyl)-1H-1,2,3-triazol-1-yl)tetrahydro-2H-pyran-3,4,5-triyl triacetate], in the data set on MDA-MB-453 cells, the viability (as a rule, a per cent measure of how many cells are alive, often set against a control) at 1 µM is 91.5 ± 4.6%; the viability at 10 µM was found to be 82.9 ± 1.2%; the viability at 25 µM came to 63.8 ± 1.7%; the “IC50 against MDA-MB-453 cells” value was “did not reach up to IC50 value”. For the same compound, the “growth inhibitory activity against normal breast epithelial cell (MCF-10A)” value in data set [1] is “none of these compounds did have any growth inhibitory activity”. In data set [2], the viability at 72 h, 25 µM worked out at 88.6 ± 1.5%; the viability at 72 h, 50 µM came out at 86.1 ± 2.8%; the viability at 72 h, 100 µM was 84.2 ± 3%. In data set [3], the inhibition (usually the change of the read-out against control, counted positive when it falls) at 25 µM was around 50%; the viability at 10 µM is 70.4 ± 5.36%; the viability at 25 µM was determined as 46.1 ± 3.32%; the viability at 50 µM is 41.2 ± 1.26%. Besides, in data set [4], the inhibition at 25 µM is around 50%; the IC50 – broadly, the concentration that gives 50% inhibition – stood at 4.93 µM; the viability at 1 µM was 52.3 ± 3.1%; the viability at 10 µM is 32.4 ± 0.9%. For the same compound, the viability at 25 µM in data set [4] worked out at 28.1 ± 4.4%.
Take `COc1ccc(-c2cc(=O)n3c(ccn3Cc3cn([C@H]4O[C@H](COC(C)=O)[C@@H](OC(C)=O)[C@H](OC(C)=O)[C@@H]4OC(C)=O)nn3)n2)cc1` [Compound 41, (2R,3R,4S,5S,6S)-2-(Acetoxymethyl)-6-(4-((5-(4-methoxyphenyl)-7-oxopyrazolo[1,5-a]pyrimidin-1(7H)-yl)methyl)-1H-1,2,3-triazol-1-yl)tetrahydro-2H-pyran-3,4,5-triyl triacetate]: in the data set on MDA-MB-453 cells, the viability at 1 µM was determined as 96.4 ± 4.8%, the viability at 10 µM stood at 77.4 ± 5.4%, the viability at 25 µM stood at 95.1 ± 35.7% and the “IC50 against MDA-MB-453 cells” value is listed as “did not reach up to IC50 value”. In data set [1], the “growth inhibitory activity against normal breast epithelial cell (MCF-10A)” value is recorded as “none of these compounds did have any growth inhibitory activity”. For the same compound, in data set [2], the viability at 72 h, 25 µM was found to be 89.8 ± 2.8%; the viability at 72 h, 50 µM came out at 84.2 ± 5.8%; the viability at 72 h, 100 µM was determined as 83 ± 1.5%. Besides, in data set [3], the inhibition at 25 µM was around 50%, the viability at 10 µM came out at 66.7 ± 8.21%, the viability at 25 µM stood at 54.3 ± 6.12% and the viability at 50 µM turned out to be 44.2 ± 4.11%. For the same compound, in data set [4], the inhibition at 25 µM is around 50%, the IC50 was 21.8 µM, the viability at 1 µM is 72.8 ± 4.2% and the viability at 10 µM came to 58.2 ± 3.8%. The viability at 25 µM in data set [4] came to 48.1 ± 3.5%.
